A short description of data set [1]: Metabolic stability in human hepatic microsomes at 1 uM after 30 mins at 37 degC. It counts as ADME. The conditions noted are these: liver microsomes, read-out: Stability. The method in brief:
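Compound at 1 μM preincubated 10 min at 37 °C in potassium phosphate buffer pH 7.4 with 0.5 mg/mL human or mouse hepatic microsomes; NADP/G6P/G6P-DH cofactor mix added; samples at 0 and 30 min analysed by LC-MS/MS (MRM, verapamil internal standard); % remaining = area 30 min/area 0 min × 100.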

A short description of data set [2]: Metabolic stability in mouse hepatic microsomes at 1 uM after 30 mins at 37 degC. The conditions noted are these: liver microsomes.
Data set [3] is described as follows: Half life in CD1 mouse at 15 mg/kg, po. Type of data set: ADME, organism-based. On the set-up: dose 15 mg/kg, route oral. The conditions noted are these: in vivo. The method in brief:
(§1)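 Mice dosed orally by gavage at 15 mg/kg, compound in water at 3 mg/mL of the base; iv comparison dose 5 mg/kg in normal saline; 27-30 animals per group; plasma from serial blood samples, protein-precipitated, kept at -80 °C, quantified by LC/MS/MS.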

The nature of data set [4]: Clearance in CD1 mouse at 5 mg/kg, iv. The conditions noted are these: in vivo.
The nature of data set [5]: AUC (0 to infinity) in CD1 mouse at 5 mg/kg, iv. The arrangement: time infinity, dose 5 mg/kg, route intravenous. The conditions noted are these: plasma. It counts as ADME, organism-based.
The nature of data set [6]: Oral bioavailability in CD1 mouse at 15 mg/kg. Type of data set: ADME, organism-based. As to conditions: in vivo. In a few lines: as §1
In data set [7] the test system is Mus musculus. The data set is described as follows: Volume of distribution at steady state in CD1 mouse at 5 mg/kg, iv. As to conditions: in vivo.
The nature of the next data set: in vitro. As to conditions: human, liver microsomes.
The species named for data set [8] is Mus musculus. Nature of the data set: Hepatic blood flow in mouse. Type of data set: ADME, organism-based, Liver.
The nature of data set [9]: Metabolic stability in mouse liver microsomes assessed as half life. Type of data set: ADME, Microsome.
Data set [10] can be described thus: AUC (0 to 24 hrs) in CD1 mouse at 5 mg/kg, iv. The arrangement: time < 24 hr, dose 5 mg/kg, route intravenous. As to conditions: plasma. Type of data set: ADME, organism-based. The method in brief: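 Mice given single iv dose of 5 mg/kg, compound in normal saline at 1 mg/mL as rapid bolus; 27-30 animals per group; blood sampled at several times after dosing, plasma separated by centrifugation, proteins precipitated, stored -80 °C, analysed by LC/MS/MS (ESI).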

The results in this text go back to ChEMBL document CHEMBL1156799, “Synthesis and biological evaluation of N-hydroxyphenylacrylamides and N-hydroxypyridin-2-ylacrylamides as novel histone deacetylase inhibitors” (J Med Chem, 2010).

The structures appear in SMILES notation.

Regarding `CN1CCN(c2cccc(C(=O)/C=C/c3cccc(/C=C/C(=O)NO)c3)c2)CC1`, the remaining at 0.5 h, 1 µM was 55% in [1] and 7.2% in data set [2].
The corresponding values for `O=C(/C=C/c1cc(/C=C/C(=O)c2ccccc2)ccn1)NO` are 16% and 14%.
The molecule `CN1CCN(c2cccc(C(=O)/C=C/c3cccc(/C=C/C(=O)NO)n3)c2)CC1` had a half-life in data set [3] of 8.5 h. The remaining at 0.5 h, 1 µM is 35% in [1] and 29% in data set [2]. Further, the clearance in [4] stood at 55.3 mL/min/kg. In [5], this molecule showed an AUC(0-inf) of 1510 ng·h/mL. For the same molecule, in [6], the bioavailability was found to be 2%. The Vdss in the data set with Mus musculus [7] was 18.3 L/kg.
Regarding `CN1CCN(c2cccc(C(=O)/C=C/c3ccc(/C=C/C(=O)NO)cc3)c2)CC1`, the remaining at 0.5 h, 1 µM in [1] amounted to 44%; in data set [2], 6.2%.
With `CN1CCN(Cc2ccc(C(=O)/C=C/c3ccc(/C=C/C(=O)NO)cc3)cc2)CC1`, the remaining at 0.5 h, 1 µM was found to be 61% in data set [1] and 17% in data set [2].
As for `CN1CCN(Cc2cccc(C(=O)/C=C/c3ccc(/C=C/C(=O)NO)cc3)c2)CC1`, the values for the remaining at 0.5 h, 1 µM in [1] and in data set [2] were 23% and 17%, respectively.
`CN1CCN(Cc2cccc(C(=O)/C=C/c3ccc(/C=C/C(=O)NO)nc3)c2)CC1` showed a half-life in data set [3] of 6.7 h. The figures for the remaining at 0.5 h, 1 µM in data set [1] and in [2] were 32% and 46%, respectively. In data set [4], this molecule came in with a clearance of 113 mL/min/kg. Also, in data set [5], the AUC(0-inf) is 736 ng·h/mL. In [6], the bioavailability is 3.9%. For the same molecule, the Vdss with Mus musculus [7] came to 28.4 L/kg.
Take `O=C(/C=C/c1cccc(/C=C/C(=O)c2ccccc2)n1)NO`: the results for the remaining at 0.5 h, 1 µM in data set [1] and in data set [2] were 38% and 11%, respectively.
As to `CN1CCN(Cc2ccc(C(=O)/C=C/c3cccc(/C=C/C(=O)NO)c3)cc2)CC1`, the values for the remaining at 0.5 h, 1 µM in data set [1] and in data set [2] were 44% and 33%, respectively.
For `O=C(/C=C/c1cccc(/C=C/C(=O)c2ccccc2)c1)NO`, in that order: 9% and 6%.
The corresponding values for `CN1CCN(c2ccc(C(=O)/C=C/c3ccc(/C=C/C(=O)NO)cc3)cc2)CC1` are 33% and 9.1%.
The corresponding values for `CN1CCN(Cc2ccccc2C(=O)/C=C/c2cccc(/C=C/C(=O)NO)n2)CC1` are 67% and 40%.
For the molecule `O=C(/C=C/c1ccc(/C=C/C(=O)c2ccccc2)cn1)NO`, the remaining at 0.5 h, 1 µM in data set [1] turned out to be 14%; in data set [2] it was 6%.
With `CN1CCN(Cc2cccc(C(=O)/C=C/c3cccc(/C=C/C(=O)NO)c3)c2)CC1`, the remaining at 0.5 h, 1 µM in data set [1] came to 39%; in data set [2], 25%.
For `CN1CCN(c2ccc(C(=O)/C=C/c3ccc(/C=C/C(=O)NO)nc3)cc2)CC1`, in that order: 43% and 3.8%.
In data set [3], `Cc1[nH]c2ccccc2c1CCNCc1ccc(/C=C/C(=O)NO)cc1` [PANOBINOSTAT] gave a half-life of 1.37 h. For the same molecule, the clearance in data set [4] is 305 mL/min/kg. Also, the AUC(0-inf) in data set [5] came out at 273 ng·h/mL. The same molecule gave a bioavailability in data set [6] of 4.6%. For the same molecule, the distribution volume (Vdss) with Mus musculus [7] was 15.1 L/kg.
In the case of `CN1CCN(Cc2ccccc2C(=O)/C=C/c2ccc(/C=C/C(=O)NO)cc2)CC1`, the remaining at 0.5 h, 1 µM was determined as 56% in data set [1] and 4.2% in data set [2].
As for `CN1CCN(c2cccc(C(=O)/C=C/c3ccc(/C=C/C(=O)NO)nc3)c2)CC1`, the remaining at 0.5 h, 1 µM in data set [1] is 41%; in data set [2] it was 20%.
`O=C(CCCCCCC(=O)Nc1ccccc1)NO` [VORINOSTAT]: the half-life was 0.5 h in data set [3], 1 h in the data set “in vitro” and 0.467 h in [9]. Besides, the clearance in data set [4] worked out at 127 mL/min/kg. Further, in the data set filed under Mus musculus [8], the LBF came to 90 mL/min/kg. Besides, in [5], the total exposure AUC(0-inf) came out at 657 ng·h/mL. In addition, the bioavailability in [6] came to 12.1%. Further, the Vdss in the data set with Mus musculus [7] was found to be 1.2 L/kg.
With `CN1CCN(c2ccccc2C(=O)/C=C/c2ccc(/C=C/C(=O)NO)cc2)CC1`, the half-life in data set [3] is 2 h. Besides, the remaining at 0.5 h, 1 µM in data set [1] was determined as 38%; in data set [2], 34%. Moreover, in data set [4], the clearance was found to be 119 mL/min/kg. In [5], this molecule had an area under the curve AUC(0-inf) of 698 ng·h/mL. For the same molecule, the bioavailability in [6] amounted to 18.1%. For the same molecule, the distribution volume (Vdss) in the data set on Mus musculus [7] came out at 5.4 L/kg.
Turning to `CN1CCN(c2ccc(C(=O)/C=C/c3cccc(/C=C/C(=O)NO)n3)cc2)CC1`, the remaining at 0.5 h, 1 µM in data set [1] was 35%; in [2], 19%.
For `CN1CCN(Cc2ccc(C(=O)/C=C/c3cccc(/C=C/C(=O)NO)n3)cc2)CC1`, the half-life in data set [3] was 7.3 h. Besides, the remaining at 0.5 h, 1 µM in data set [1] is 51%; in data set [2] it was 46%. Also, the clearance in [4] came out at 29.2 mL/min/kg. In data set [6], this molecule showed a bioavailability of 2.6%. This molecule yielded an exposure AUC(0-t) at 24 h in data set [10] of 2520 ng·h/mL. Besides, the distribution volume (Vdss) in the data set with Mus musculus [7] stood at 16.07 L/kg.
With `CN1CCN(c2ccccc2C(=O)/C=C/c2cccc(/C=C/C(=O)NO)c2)CC1`, the remaining at 0.5 h, 1 µM in data set [1] stood at 62%; in [2], 44%.
For `CN1CCN(c2ccc(C(=O)/C=C/c3cccc(/C=C/C(=O)NO)c3)cc2)CC1`, in that order: 40% and 5.9%.
For the molecule `O=C(/C=C/c1ccc2c(c1)nc(CCc1ccccc1)n2CCN1CCCC1)NO`, in data set [9], the half-life was 0.05 h.
In the case of `CN1CCN(Cc2ccccc2C(=O)/C=C/c2cccc(/C=C/C(=O)NO)c2)CC1`, in data set [3], the half-life was 8.27 h. The remaining at 0.5 h, 1 µM in data set [1] came out at 62%; in data set [2] it was 35%. Moreover, the clearance in [4] worked out at 98 mL/min/kg. This molecule had an area under the curve AUC(0-inf) in [5] of 849 ng·h/mL. The same molecule returned a bioavailability in [6] of 3.1%. In addition, the distribution volume (Vdss) in the data set with Mus musculus [7] was 20.1 L/kg.
As to `O=C(/C=C/c1ccc(/C=C/C(=O)c2ccccc2)cc1)NO`, the values for the remaining at 0.5 h, 1 µM in data set [1] and in data set [2] were 5% and 2%, respectively.
Consider `CN1CCN(Cc2cccc(C(=O)/C=C/c3cccc(/C=C/C(=O)NO)n3)c2)CC1`, for which the remaining at 0.5 h, 1 µM in data set [1] worked out at 45%; in data set [2], 40%.
The molecule `CN1CCN(Cc2ccc(C(=O)/C=C/c3ccc(/C=C/C(=O)NO)nc3)cc2)CC1` had a half-life in data set [3] of 9.7 h. Besides, the remaining at 0.5 h, 1 µM in [1] amounted to 47%; in data set [2], 56%. Besides, the clearance in [4] was 79.2 mL/min/kg. In data set [5], this molecule displayed a total exposure AUC(0-inf) of 1050 ng·h/mL. The bioavailability in data set [6] was 5.5%. This molecule came in with a Vdss in the data set with Mus musculus [7] of 31.9 L/kg.
On to `CN1CCN(Cc2ccccc2C(=O)/C=C/c2ccc(/C=C/C(=O)NO)nc2)CC1`, for which the half-life in [3] is 5.55 h. In addition, the remaining at 0.5 h, 1 µM is 93% in [1] and 53% in data set [2]. The clearance in data set [4] was 55.8 mL/min/kg. This molecule also gave an AUC(0-inf) in [5] of 1490 ng·h/mL. In addition, the bioavailability in data set [6] is 4.5%. This molecule registered a Vdss in the data set on Mus musculus [7] of 11.7 L/kg.
In data set [3], `O=C(/C=C/c1cccc(S(=O)(=O)Nc2ccccc2)c1)NO` [BELINOSTAT] showed a half-life of 1.21 h. Moreover, in [4], the clearance came out at 193 mL/min/kg. This molecule had an AUC(0-inf) in data set [5] of 431 ng·h/mL. This molecule gave a bioavailability in [6] of 6.66%. The same molecule displayed a distribution volume (Vdss) in the data set on Mus musculus [7] of 5.03 L/kg.
In data set [3], `CN1CCN(c2ccccc2C(=O)/C=C/c2cccc(/C=C/C(=O)NO)n2)CC1` had a half-life of 8.6 h. The remaining at 0.5 h, 1 µM in [1] is 58%; in data set [2], 57%. In addition, the clearance in [4] was found to be 44 mL/min/kg. In [5], this molecule returned an AUC(0-inf) of 1900 ng·h/mL. The same molecule had a bioavailability in [6] of 2.9%. In the data set with Mus musculus [7], this molecule came in with a Vdss of 13.9 L/kg.
Molecule `CN1CCN(c2ccccc2C(=O)/C=C/c2ccc(/C=C/C(=O)NO)nc2)CC1` showed a half-life in data set [3] of 2.3 h. Moreover, the figures for the remaining at 0.5 h, 1 µM in [1] and in data set [2] were 65% and 61%, respectively. Besides, the clearance in data set [4] worked out at 59.7 mL/min/kg. The AUC(0-inf) in data set [5] came to 1400 ng·h/mL. For the same molecule, the bioavailability in data set [6] came out at 6.3%. Besides, the volume of distribution (Vdss) in the data set with Mus musculus [7] stood at 2.1 L/kg.
